Test results from ChEMBL document CHEMBL4699522, “Androsamide, a Cyclic Tetrapeptide from a Marine Nocardiopsis sp., Suppresses Motility of Colorectal Cancer Cells” (J Nat Prod, 2020).
Calls of active or inactive are those of the source. Non-standard residues stand in square brackets, D forms with d. Residues, ends and D or L forms follow the SMILES beside them. NMeTrp(4-OMe) = CN[C@@H](Cc1c[nH]c2cccc(OC)c12)C(=O)O; NMeM = CN[C@@H](CCSC)C(=O)O

Columns and labels:
Caco-2 [1] = test: Inhibition of epithelial-mesenchymal transition in human Caco-2 cells assessed as decrease in Snail protein expression at 0.65 to 1.3 uM after 24 hrs by Western blot analysis; assay type: functional, cell-based; details: dose microM 0.65-1.3, time 24.0 hrs
Outline: (§1)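 2 × 10^5 Caco2 cells per well treated 24 h at nontoxic concentrations. Lysates separated by SDS-PAGE and probed with primary antibodies, then HRP-conjugated secondaries. Luminescence band densities normalized to α-tubulin and compared with DMSO-treated cells. Means ± SEM, n = 3.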

AGS = test: Cytotoxicity against human AGS cells assessed as reduction in cell viability after 48 hrs by MTT assay; assay type: functional, cell-based
Outline: (§2)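 MTT read-out. Cells seeded at (2-3) × 10^3/well, incubated 12 h, then exposed to 3.125–100 μM for 48 h, with MTT added for the final 4 h. Absorbance read at 540 nm. Viability is normalized to DMSO-treated cells. IC50 computed by statistical software. Means ± SEM, n = 3. AGS cells were grown in RPMI, Caco2 and HCT116 in DMEM, all with 10% FBS, at 37 °C and 5% CO2.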

Caco-2 [2] = test: Inhibition of cell migration in human Caco-2 cells after 24 hrs by fluorescence microscope based Boyden-Chamber cell migration assay; assay type: functional; details: dose microM 0.15-1.3, time 24.0 hrs
Outline: (§3)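 Boyden chambers coated with 1% gelatin. Caco2 seeded at 2.5 × 10^6 cells/mL in 0.2% BSA medium; the lower chamber has 0.2% BSA medium with 10 μg/mL fibronectin. Exposed to 0.15, 0.65 or 1.3 μM for 24 h at 37 °C. Invaded cells fixed, Diff-Quick stained and counted in five random fields by fluorescence microscopy. Expressed relative to DMSO control; three replicates.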

Caco-2 [3] = test: Inhibition of epithelial-mesenchymal transition in human Caco-2 cells assessed as decrease in Twist protein expression at 0.65 to 1.3 uM after 24 hrs by Western blot analysis; assay type: functional, cell-based; details: dose microM 0.65-1.3, time 24.0 hrs; outline: as §1
HCT-116 [4] = test: Induction of apoptosis in human HCT-116 cells at 21 to 26 uM after 6 hrs by annexin V-FITC/propidium iodide staining based flow cytometric analysis; assay type: functional, cell-based; details: dose microM 21-26, time 6.0 hrs
Caco-2 [5] = test: Inhibition of epithelial-mesenchymal transition in human Caco-2 cells assessed as decrease in ZEB1 mRNA expression at 0.65 to 1.3 uM after 24 hrs by qRT-PCR analysis; assay type: functional, cell-based; details: dose microM 0.65-1.3, time 24.0 hrs
Outline: (§4)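 Caco2 treated 24 h at 0.65 or 1.3 μM. Total RNA isolated, and 1 μg reverse-transcribed. Quantified by SYBR green real-time PCR. Fold change derived from cycle-threshold values, normalized to GAPDH, and compared with DMSO-treated cells. Means ± SEM, n = 3.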

Caco-2 [6] = test: Inhibition of cell migration in human Caco-2 cells at 1.3 uM after 24 hrs by fluorescence microscope based Boyden-Chamber cell migration assay relative to control; assay type: functional; outline: as §3
Caco-2 [7] = test: Inhibition of epithelial-mesenchymal transition in human Caco-2 cells assessed as decrease in ZEB2 mRNA expression at 0.65 to 1.3 uM after 24 hrs by qRT-PCR analysis; assay type: functional, cell-based; details: dose microM 0.65-1.3, time 24.0 hrs; outline: as §4
Caco-2 [8] = test: Inhibition of epithelial-mesenchymal transition in human Caco-2 cells assessed as decrease in N-cadherin protein expression at 0.65 to 1.3 uM after 24 hrs by Western blot analysis; assay type: functional, cell-based; details: dose microM 0.65-1.3, time 24.0 hrs; outline: as §1
Caco-2 [9] = test: Inhibition of cell motility in human Caco-2 cells assessed as reduction in RAC2 mRNA expression at 0.65 to 1.3 uM by RT2 Profiler PCR Array; assay type: functional, cell-based; details: dose microM 0.65-1.3
Caco-2 [10] = test: Inhibition of epithelial-mesenchymal transition in human Caco-2 cells assessed as increase in E-cadherin protein expression at 0.65 to 1.3 uM after 24 hrs by Western blot analysis; assay type: functional, cell-based; details: dose microM 0.65-1.3, time 24.0 hrs; outline: as §1
Caco-2 [11] = test: Inhibition of cell motility in human Caco-2 cells assessed as reduction in CAPN1 mRNA expression at 0.65 to 1.3 uM by RT2 Profiler PCR Array; assay type: functional, cell-based; details: dose microM 0.65-1.3
Caco-2 [12] = test: Induction of apoptosis in human Caco-2 cells at 13 to 16 uM after 6 hrs by annexin V-FITC/propidium iodide staining based flow cytometric analysis; assay type: functional, cell-based; details: dose microM 13-16, time 6.0 hrs
Caco-2 [13] = test: Inhibition of epithelial-mesenchymal transition in human Caco-2 cells assessed as decrease in N-cadherin mRNA expression after 24 hrs by qRT-PCR analysis; assay type: functional, cell-based; details: dose microM 0.65-1.3, time 24.0 hrs; outline: as §4
HCT-116 [14] = test: Cytotoxicity against human HCT-116 cells assessed as reduction in cell viability after 48 hrs by MTT assay; assay type: functional, cell-based; outline: as §2
Caco-2 [15] = test: Inhibition of cell migration in human Caco-2 cells at 1.3 uM after 6 hrs by K1-Fluo RT fluorescence confocal microscope based transwell assay relative to control; assay type: functional
Outline: (§5)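 Migration through uncoated Boyden chambers. (2.0-2.5) × 10^5 Caco2 cells seeded in medium with 0.2% BSA. The lower chamber holds 0.2% BSA medium plus 10 μg/mL fibronectin as chemoattractant. Treated at 0.15, 0.65 or 1.3 μM for 6 h at 37 °C. Migrated cells fixed, Diff-Quick stained and counted in five random fields by confocal microscopy. Expressed relative to DMSO control; triplicate.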

Caco-2 [16] = test: Inhibition of epithelial-mesenchymal transition in human Caco-2 cells assessed as increase in E-cadherin mRNA expression after 24 hrs by qRT-PCR analysis; assay type: functional, cell-based; details: dose microM 0.65-1.3, time 24.0 hrs; outline: as §4
Caco-2 [17] = test: Inhibition of cell migration in human Caco-2 cells after 6 hrs by K1-Fluo RT fluorescence confocal microscope based transwell assay; assay type: functional; details: dose microM 0.15-1.3, time 6.0 hrs; outline: as §5
Caco-2 [18] = test: Inhibition of epithelial-mesenchymal transition in human Caco-2 cells assessed as decrease in vimentin mRNA expression after 24 hrs by qRT-PCR analysis; assay type: functional, cell-based; details: dose microM 0.65-1.3, time 24.0 hrs; outline: as §4
Caco-2 [19] = test: Inhibition of epithelial-mesenchymal transition in human Caco-2 cells assessed as decrease in Snail mRNA expression at 0.65 to 1.3 uM after 24 hrs by qRT-PCR analysis; assay type: functional, cell-based; details: dose microM 0.65-1.3, time 24.0 hrs; outline: as §4
Caco-2 [20] = test: Inhibition of epithelial-mesenchymal transition in human Caco-2 cells assessed as decrease in Twist mRNA expression at 0.65 to 1.3 uM after 24 hrs by qRT-PCR analysis; assay type: functional, cell-based; details: dose microM 0.65-1.3, time 24.0 hrs; outline: as §4
Caco-2 [21] = test: Inhibition of epithelial-mesenchymal transition in human Caco-2 cells assessed as decrease in Slug mRNA expression at 0.65 to 1.3 uM after 24 hrs by qRT-PCR analysis; assay type: functional, cell-based; details: dose microM 0.65-1.3, time 24.0 hrs; outline: as §4
Caco-2 [22] = test: Cytotoxicity against human Caco-2 cells assessed as reduction in cell viability after 48 hrs by MTT assay; assay type: functional, cell-based; outline: as §2

SMILES: CC[C@H](C)[C@@H]1NC(=O)[C@H]([C@@H](C)O)NC(=O)[C@H](Cc2c[nH]c3cccc(OC)c23)N(C)C(=O)[C@H](CCSC)N(C)C1=O (cyclo(I[NMeM][NMeTrp(4-OMe)]T))
- inhibition (Caco-2 [1]): Active
- Activity (AGS): Dose-dependent effect
- IC50 (AGS): 18 µM
- inhibition (Caco-2 [2]): Dose-dependent effect
- inhibition (Caco-2 [3]): Active
- Activity (HCT-116 [4]): Active
- inhibition (Caco-2 [5]): Active
- inhibition at 1.3 µM (Caco-2 [6]): 45%
- inhibition (Caco-2 [7]): Active
- inhibition (Caco-2 [8]): Active
- inhibition (Caco-2 [9]): Active
- inhibition (Caco-2 [10]): Active
- inhibition (Caco-2 [11]): Active
- Activity (Caco-2 [12]): Active
- inhibition (Caco-2 [13]): Dose-dependent effect
- Activity (HCT-116 [14]): Dose-dependent effect
- IC50 (HCT-116 [14]; HCT-116, 48 h): 21 µM
- inhibition at 1.3 µM (Caco-2 [15]): 50%
- inhibition (Caco-2 [16]): Dose-dependent effect
- inhibition (Caco-2 [17]): Dose-dependent effect
- inhibition (Caco-2 [18]): Dose-dependent effect
- inhibition (Caco-2 [19]): Active
- inhibition (Caco-2 [20]): Active
- inhibition (Caco-2 [21]): Active
- Activity (Caco-2 [22]): Dose-dependent effect
- IC50 (Caco-2 [22]; Caco-2, 48 h): 13 µM
